Calls of active or inactive are those of the source. The calls are words filed in the database; no cut-off is given here.

The target in one experiment is Tubulin (Homo sapiens) (UniProt P68371+Q9H4B7+P0DPH7+P68366+Q13509+Q71U36+P04350+Q3ZCM7+P07437+P68363+Q9BQE3+Q6PEY2+Q13885+Q9BVA1+Q9BUF5). Briefly: Inhibition of tubulin (unknown origin) polymerization at 2 uM by immunoblot analysis. Format: protein-complex assay. The gist of the method: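 Cell-based assay. Cells were treated with compound at 1.0 and 2.0 μM. Polymerized tubulin (pellet) was separated from unpolymerized tubulin (supernatant), and both fractions were immunoblotted with anti-tubulin antibody.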

The next experiment deals with A498. The experiment can be described thus: Growth inhibition of human A498 cells at 10 uM after 48 hrs by sulforhodamine B assay relative to control. The format is functional. The following applies: A498, 48 h, values are per cent of control. In short, it runs like this:
(§1)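 NCI-60 single-dose screen. Cells exposed to 10⁻⁵ M or to vehicle for 48 h. Growth measured by sulforhodamine B optical density before and after exposure. Reported as percent growth relative to vehicle control and to time-zero cell number; negative values indicate cell kill.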
Background: In SRB staining, fixed cells bind dye roughly in proportion to their protein.

The subject of another experiment is DU-145. The experiment can be described thus: Growth inhibition of human DU145 cells at 10 uM after 48 hrs by sulforhodamine B assay relative to control. The format is functional. The following applies: DU-145, 48 h, values are per cent of control. In short, it runs like this: as §1
The next experiment concerns MDA-MB-435. The experiment can be described thus: Growth inhibition of human MDA-MB-435 cells at 10 uM after 48 hrs by sulforhodamine B assay relative to control. Format: functional. The note with it: MDA-MB-435, 48 h, values are per cent of control. In short, it runs like this: as §1
The next experiment concerns OVCAR-3. Briefly: Growth inhibition of human OVCAR3 cells at 10 uM after 48 hrs by sulforhodamine B assay relative to control. The format is functional. The note with it: OVCAR-3, 48 h, values are per cent of control. In short, it runs like this:
as §1

In a further experiment the test system is KM12. The experiment can be described thus: Growth inhibition of human KM12 cells at 10 uM after 48 hrs by sulforhodamine B assay relative to control. The note with it: KM12, 48 h, values are per cent of control. The format is functional. The gist of the method:
as §1

For another experiment, the system named is NCI-H522. The experiment can be described thus: Growth inhibition of human NCI-H522 cells at 10 uM after 48 hrs by sulforhodamine B assay relative to control. Format: functional. The note with it: NCI-H522, 48 h, values are per cent of control. The gist of the method: as §1
A further experiment relates to NCI-H460. The experiment can be described thus: Growth inhibition of human NCI-H460 cells at 10 uM after 48 hrs by sulforhodamine B assay relative to control. Format: functional. The following applies: NCI-H460, 48 h, values are per cent of control. The gist of the method:
as §1

A further experiment concerns SK-MEL-5. The experiment can be described thus: Growth inhibition of human SK-MEL-5 cells at 10 uM after 48 hrs by sulforhodamine B assay relative to control. The format is functional. The note with it: SK-MEL-5, 48 h, values are per cent of control. In short, it runs like this: as §1
The next experiment concerns SF-539. Briefly: Growth inhibition of human SF539 cells at 10 uM after 48 hrs by sulforhodamine B assay relative to control. The following applies: SF-539, 48 h, values are per cent of control. The format is functional. The gist of the method:
as §1

Turning to `COc1ccc(/C=C(/c2cc(OC)c(OC)c(OC)c2)c2nnn[nH]2)cc1`, the inhibition entry on Tubulin (Homo sapiens) was “Active”. In addition, the growth, % of control at 10 µM with A498 worked out at 102%; with DU-145, 108%; in the experiment with MDA-MB-435 it was 100%; in the experiment with OVCAR-3, 113%; in the experiment on KM12, 102%; in the experiment with NCI-H522 it was 90.3%. The growth, % of control at 10 µM with NCI-H460 is 110%; with SK-MEL-5, 94.1%.

On to `COc1ccc(/C(=C/c2cc(OC)c(OC)c(OC)c2)c2nnn[nH]2)cc1OC`, for which the growth, % of control at 10 µM with A498 worked out at 89.5%; with DU-145, 106%; with MDA-MB-435 it was 102%; in the experiment on OVCAR-3 it was 118%; with KM12, 99.8%; with SF-539 it was 96.2%. The growth, % of control at 10 µM with NCI-H522 was 90.2%; with NCI-H460, 106%; with SK-MEL-5, 96.4%.

Consider `COc1ccc(/C=C(/c2ccc([N+](=O)[O-])cc2)c2nnn[nH]2)c2ccccc12`, for which, on Tubulin (Homo sapiens), the inhibition entry was “Active”. Also, the growth, % of control at 10 µM is 112% in the experiment with A498; 113% in the experiment on DU-145; 105% in the experiment on MDA-MB-435; 112% in the experiment on OVCAR-3; 111% with KM12; 104% in the experiment on SF-539. Further, the growth, % of control at 10 µM in the experiment on NCI-H522 came out at 89.4%; in the experiment with NCI-H460, 103%; in the experiment on SK-MEL-5, 97.1%.

The values are drawn from ChEMBL document CHEMBL4371053, “A novel tetrazole analogue of resveratrol is a potent anticancer agent” (Bioorg Med Chem Lett, 2019).
